SMILES strings stand for the structures. Converted amounts (≈) assume the structure as drawn.

The test system of assay [1] is L1210. The assay can be described thus: Compound was evaluated for growth inhibition in L1210 murine leukemia cells. It counts as functional, cell-based. As to conditions: Mus musculus.
Assay [2] deals with Lacticaseibacillus casei. In words: Compound was evaluated for growth inhibition in Lactobacillus casei MTX-resistant. It counts as functional, organism-based. In a few lines:
(§1)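 Lactobacillus casei growth was measured in medium with folate at 1 ng/mL.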

Assay [3] deals with L1210. In words: Compound was evaluated for inhibitory activity against DHFR in L1210 cells. The class given is functional, cell-based, Mus musculus.
Assay [4] relates to Enterococcus faecium. The assay can be described thus: Compound was evaluated for growth inhibition in Streptococcus faecium ATCC 8043. The class given is functional, organism-based. A digest of the protocol: (§2)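 Bacterial growth inhibition was run in medium with folate at 1 ng/mL.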
Assay [5] has as its system Lacticaseibacillus casei. The assay can be described thus: Compound was evaluated for growth inhibition in Lactobacillus casei ATCC 7469. It counts as functional, organism-based. In a few lines: as §1
The subject of assay [6] is Enterococcus faecium. In words: Compound was evaluated for growth inhibition in Streptococcus faecium MTX-resistant. The class given is functional, organism-based. A digest of the protocol:
as §2

The target of the next assay is T1, Thymidylate synthase (Lactobacillus casei, UniProt P00469).
T1 sequence (P00469 whole entry): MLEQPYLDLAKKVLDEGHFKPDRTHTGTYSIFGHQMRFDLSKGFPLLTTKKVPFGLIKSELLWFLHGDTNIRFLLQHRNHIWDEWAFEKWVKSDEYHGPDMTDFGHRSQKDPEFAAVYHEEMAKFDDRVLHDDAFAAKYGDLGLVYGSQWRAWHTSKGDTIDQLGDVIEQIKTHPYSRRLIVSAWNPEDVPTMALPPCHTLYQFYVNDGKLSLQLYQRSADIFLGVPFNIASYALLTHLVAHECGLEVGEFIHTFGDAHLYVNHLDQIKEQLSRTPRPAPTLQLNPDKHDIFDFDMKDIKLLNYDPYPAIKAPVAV
In words: Compound was evaluated for the inhibition of thymidylate synthase (TS) derived from Lactobacillus casei. Also on record: species or system Lacticaseibacillus casei.

The target in another assay is Dihydrofolate reductase (Lactobacillus casei, UniProt P00381). In words: Compound was evaluated for the inhibition of dihydrofolate reductase (DHFR)derived from Lactobacillus casei. Set-up: species or system Lacticaseibacillus casei.
Chain of Dihydrofolate reductase (P00381 whole entry): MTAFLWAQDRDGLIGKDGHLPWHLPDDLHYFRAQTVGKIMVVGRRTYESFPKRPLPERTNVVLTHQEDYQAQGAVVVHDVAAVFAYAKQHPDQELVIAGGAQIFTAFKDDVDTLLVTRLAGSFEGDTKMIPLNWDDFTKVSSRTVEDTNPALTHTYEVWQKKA
Setting [7] is: Lacticaseibacillus casei, read-out: IC50.

For `CN(Cc1cnc2nc(N)nc(N)c2n1)c1ccc(C(=O)N[C@@H](CCC(=O)O)C(=O)O)cc1` [METHOTREXATE], the 50% inhibitory concentration (IC50) (commonly the point on the concentration scale where inhibition reaches its midpoint) in the assay on L1210 [1] is 2.5 nM; in the assay on Lacticaseibacillus casei [2] it was greater than 500000 ng/mL; in the assay on Enterococcus faecium [4] it was 0.2 ng/mL (≈ 0.00044 µM); in the assay on Lacticaseibacillus casei [5] it was 0.009 ng/mL (≈ 1.98e-05 µM); in the assay on Enterococcus faecium [6], 3300 ng/mL (≈ 7.26 µM). The affinity in the assay with L1210 [3] corresponds to a Ki of 0.0032 nM.
Take `Nc1nc(N)c2c(n1)CCC1CC(c3ccc(C(=O)NC(CCC(=O)O)C(=O)O)cc3)C(=O)N21` (configuration not stated): the IC50 is greater than 10000 nM in the assay with L1210 [1]; greater than 10000 ng/mL in the assay with Lacticaseibacillus casei [2] (setting [7]); 6.2 ng/mL (≈ 0.0132 µM) in the assay on Enterococcus faecium [4]; greater than 200000 nM against Thymidylate synthase; 1600 nM against Dihydrofolate reductase; 0.54 ng/mL (≈ 0.00115 µM) with Lacticaseibacillus casei [5]. The compound also returned an IC50 with Enterococcus faecium [6] greater than 10000 ng/mL. Also, the Ki (commonly a measure of affinity in units of concentration, obtained from inhibition or displacement) in the assay with L1210 [3] is greater than 10 nM.
As for `Nc1nc(N)c2c(n1)CCC1CC(c3ccc(C(=O)NC(CCC(=O)O)C(=O)O)cc3)CN21` (configuration not stated), the IC50 in the assay on L1210 [1] is 250 nM; with Lacticaseibacillus casei [2] (setting [7]), greater than 10000 ng/mL; in the assay on Enterococcus faecium [4] it was 2 ng/mL (≈ 0.0044 µM); against Thymidylate synthase it was greater than 500000 nM; on Dihydrofolate reductase it was 1500 nM; in the assay on Lacticaseibacillus casei [5], 1 ng/mL (≈ 0.0022 µM). In the assay on Enterococcus faecium [6], this compound gave a 50% inhibitory concentration (IC50) of 530 ng/mL (≈ 1.17 µM). The compound also had a Ki with L1210 [3] greater than 10 nM.

The record behind these values is ChEMBL document CHEMBL1123445, “Synthesis and antifolate properties of 5,10-methylenetetrahydro-8,10-dideazaminopterin” (J Med Chem, 1986).
